Activity calls are given as the source filed them. The calls are words filed in the database; no cut-off is given here.
Experiments:
[1] = target: Glycogen synthase kinase-3 beta (Homo sapiens, UniProt P49841); experiment: Inhibition of recombinant human GSK-3beta using GS-2 peptide as substrate incubated for 30 mins in presence of ATP by kinase-glo luminescence assay
[2] = Induction in caspase-mediated apoptosis in human NB-4 cells assessed as late apoptotic cells at 12.5 uM incubated for 24 hrs by Annexin V-FITC/propidium iodide staining based flow cytometry analysis (reference value: 1.06%); format: functional
[3] = Induction in caspase-mediated apoptosis in human NB-4 cells assessed as necrotic cells at 12.5 uM incubated for 24 hrs by Annexin V-FITC/Propidium iodide staining based flow cytometry analysis (reference value: 0.352%); format: functional
[4] = Induction in caspase-mediated apoptosis in human NB-4 cells assessed as viable cells at 25 uM incubated for 24 hrs by Annexin V-FITC/propidium iodide staining based flow cytometry analysis (reference value: 96.6%); format: functional; conditions: read-out: Activity
[5] = Induction in caspase-mediated apoptosis in human NB-4 cells assessed as late apoptotic cells at 25 uM incubated for 24 hrs by Annexin V-FITC/propidium iodide staining based flow cytometry analysis (reference value: 1.06%); format: functional
[6] = Induction in caspase-mediated apoptosis in human NB-4 cells assessed as necrotic cells at 25 uM incubated for 24 hrs by Annexin V-FITC/Propidium iodide staining based flow cytometry analysis (reference value: 0.352%); format: functional
[7] = Induction in caspase-mediated apoptosis in human NB-4 cells assessed as early apoptotic cells at 12.5 uM incubated for 24 hrs in presence of Z-VAD-FMK by Annexin V-FITC/propidium iodide staining based flow cytometry analysis (reference value: 1.84%); format: functional
[8] = Induction in caspase-mediated apoptosis in human NB-4 cells assessed as late apoptotic cells at 50 uM incubated for 24 hrs by Annexin V-FITC/propidium iodide staining based flow cytometry analysis (reference value: 1.06%); format: functional
[9] = Induction in caspase-mediated apoptosis in human NB-4 cells assessed as necrotic cells at 50 uM incubated for 24 hrs by Annexin V-FITC/Propidium iodide staining based flow cytometry analysis (reference value: 0.352%); format: functional
[10] = Induction in caspase-mediated apoptosis in human NB-4 cells assessed as viable cells at 100 uM incubated for 24 hrs by Annexin V-FITC/propidium iodide staining based flow cytometry analysis (reference value: 96.6%); format: functional; conditions: read-out: Activity
[11] = Induction in caspase-mediated apoptosis in human NB-4 cells assessed as early apoptotic cells at 100 uM incubated for 24 hrs by Annexin V-FITC/propidium iodide staining based flow cytometry analysis (reference value: 2.02%); format: functional
[12] = Induction in caspase-mediated apoptosis in human NB-4 cells assessed as late apoptotic cells at 12.5 uM incubated for 24 hrs in presence of Z-VAD-FMK by Annexin V-FITC/propidium iodide staining based flow cytometry analysis (reference value: 1.15%); format: functional
[13] = Induction in caspase-mediated apoptosis in human NB-4 cells assessed as early apoptotic cells at 25 uM incubated for 24 hrs in presence of Z-VAD-FMK by Annexin V-FITC/propidium iodide staining based flow cytometry analysis (reference value: 1.84%); format: functional
[14] = Induction in caspase-mediated apoptosis in human NB-4 cells assessed as necrotic cells at 50 uM incubated for 24 hrs in presence of Z-VAD-FMK by Annexin V-FITC/propidium iodide staining based flow cytometry analysis (reference value: 0.167%); format: functional
[15] = Induction in caspase-mediated apoptosis in human NB-4 cells assessed as necrotic cells at 100 uM incubated for 24 hrs in presence of Z-VAD-FMK by Annexin V-FITC/propidium iodide staining based flow cytometry analysis (reference value: 0.167%); format: functional
[16] = Induction in caspase-mediated apoptosis in human NB4-DR1 cells assessed as viable cells at 25 uM incubated for 24 hrs by Annexin V-FITC/propidium iodide staining based flow cytometry analysis (reference value: 96.9%); format: functional; conditions: read-out: Activity
[17] = Induction in caspase-mediated apoptosis in human NB4-DR1 cells assessed as early apoptotic cells at 50 uM incubated for 24 hrs by Annexin V-FITC/propidium iodide staining based flow cytometry analysis (reference value: 1.43%); format: functional
[18] = Induction in caspase-mediated apoptosis in human NB4-DR1 cells assessed as necrotic cells at 50 uM incubated for 24 hrs by Annexin V-FITC/propidium iodide staining based flow cytometry analysis (reference value: 0.19%); format: functional
[19] = Induction in caspase-mediated apoptosis in human NB4-DR1 cells assessed as early apoptotic cells at 100 uM incubated for 24 hrs by Annexin V-FITC/propidium iodide staining based flow cytometry analysis (reference value: 1.43%); format: functional
[20] = Induction in caspase-mediated apoptosis in human NB4-DR1 cells assessed as late apoptotic cells at 12.5 uM incubated for 24 hrs in presence of Z-VAD-FMK by Annexin V-FITC/propidium iodide staining based flow cytometry analysis (reference value: 2.54%); format: functional
[21] = Induction in caspase-mediated apoptosis in human NB4-DR1 cells assessed as late apoptotic cells at 25 uM incubated for 24 hrs in presence of Z-VAD-FMK by Annexin V-FITC/propidium iodide staining based flow cytometry analysis (reference value: 2.54%); format: functional
[22] = Induction in caspase-mediated apoptosis in human NB4-DR1 cells assessed as viable cells at 50 uM incubated for 24 hrs in presence of Z-VAD-FMK by Annexin V-FITC/propidium iodide staining based flow cytometry analysis (reference value: 96.4%); format: functional; conditions: read-out: Activity
[23] = Induction in caspase-mediated apoptosis in human NB4-DR1 cells assessed as necrotic cells at 100 uM incubated for 24 hrs in presence of Z-VAD-FMK by Annexin V-FITC/propidium iodide staining based flow cytometry analysis (reference value: 0.223%); format: functional
NB-4 = experiment: Effect on glycogen synthase phosphorylation in human NB-4 cells assessed as reduction in ratio of p-GS to GS measured after 24 hrs by Western blot analysis; format: functional, cell-based
Procedure, shortened: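 NB4 and NB4-R1 cells were treated 24 h at several concentrations and lysed in RIPA. Equal protein was immunoblotted for phospho-glycogen synthase (Ser641), total GS and β-actin, with ECL detection. Band densities were quantified as the p-GS/GS ratio. n = 3, mean ± SEM.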

[24] = Tmax in ICR mouse at 15 mg/kg, ip administered as single dose measured upto 8 hrs by LC-MS/MS analysis; format: ADME, organism-based; conditions: in vivo
Procedure, shortened: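 Male ICR mice (30 g) received a single 15 mg/kg i.p. bolus in corn oil. Orbital blood went into K3EDTA tubes at 0.08–8 h, three animals per time point (composite profile). Plasma was protein-precipitated with acetonitrile and analysed by LC–MS/MS; non-compartmental analysis.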

[25] = AUCinfinity in ICR mouse at 15 mg/kg, ip administered as single dose measured upto 8 hrs by LC-MS/MS analysis; format: ADME, organism-based; parameters: route intraperitoneal, dose 15 mg/kg, time <=8; conditions: in vivo
Procedure, shortened: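 Male ICR mice (30 g) given a single i.p. bolus of 15 mg/kg in corn oil. Blood taken by orbital collection into K3EDTA tubes at 0.08, 0.17, 0.5, 1, 2, 4 and 8 h, three animals per time point, giving a composite profile. Plasma proteins were precipitated with acetonitrile and analysed by LC-MS/MS. Parameters were derived by non-compartmental analysis.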

Sequence of Glycogen synthase kinase-3 beta (P49841 whole entry): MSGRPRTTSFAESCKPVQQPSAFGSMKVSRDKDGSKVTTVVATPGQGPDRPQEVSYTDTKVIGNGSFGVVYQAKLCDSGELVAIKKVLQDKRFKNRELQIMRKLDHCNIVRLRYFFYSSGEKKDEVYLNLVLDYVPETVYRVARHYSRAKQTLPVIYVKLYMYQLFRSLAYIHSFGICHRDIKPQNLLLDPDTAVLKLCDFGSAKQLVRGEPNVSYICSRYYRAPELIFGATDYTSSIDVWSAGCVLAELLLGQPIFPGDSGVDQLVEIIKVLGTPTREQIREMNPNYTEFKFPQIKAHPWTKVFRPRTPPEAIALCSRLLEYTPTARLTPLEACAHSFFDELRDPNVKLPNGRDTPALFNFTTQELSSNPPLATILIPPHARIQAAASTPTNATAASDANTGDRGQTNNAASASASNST

IC50 [1]: 6.6 µM
Tmax [24]: 1 h
AUC [25]: 10838.33 ng·h/mL
Compound: C=CC(=O)N1C(=O)CC(c2ccc(F)cc2)Sc2ccccc21 (stereo unspecified)
Activity [2]: 8.04%
Activity [3]: 6.13%
viability at 25 µM [4]: 36.4%
Activity [5]: 45.6%
Activity [6]: 11.6%
Activity [7]: 4.58%
Activity [8]: 74%
Activity [9]: 4.51%
viability at 100 µM [10]: 5.94%
Activity [11]: 4.21%
Activity [12]: 7.39%
Activity [13]: 7.42%
Activity [14]: 1.52%
Activity [15]: 2.88%
viability at 25 µM [16]: 81.8%
Activity [17]: 1.92%
Activity [18]: 2.29%
Activity [19]: 4.16%
Activity [20]: 2.74%
Activity [21]: 5.45%
viability at 50 µM [22]: 91.3%
Activity [23]: 1.4%
Activity (NB-4): Active
